Here are results for 40 compounds from ChEMBL document CHEMBL1132288, “Synthesis and in vitro pharmacology of a series of new chiral histamine H3-receptor ligands: 2-(R and S)-Amino-3-(1H-imidazol-4(5)-yl)propyl ether derivatives” (J Med Chem, 1999).

In general, Ki refers to a dissociation constant, usually derived from enzyme kinetics or from competition with a known ligand. A higher Ki goes with weaker binding.

For assay [1], the target named is Histamine H3 receptor (Rattus norvegicus) (UniProt Q9QYN8). Kind of assay: Binding affinity for Histamine H3 receptor. Summed up: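 Affinity for the H3 receptor measured in an in vitro binding assay by displacement of the radioligand [3H]R-(α)-methylhistamine.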
Chain of Histamine H3 receptor (Rattus norvegicus) (Q9QYN8 whole entry): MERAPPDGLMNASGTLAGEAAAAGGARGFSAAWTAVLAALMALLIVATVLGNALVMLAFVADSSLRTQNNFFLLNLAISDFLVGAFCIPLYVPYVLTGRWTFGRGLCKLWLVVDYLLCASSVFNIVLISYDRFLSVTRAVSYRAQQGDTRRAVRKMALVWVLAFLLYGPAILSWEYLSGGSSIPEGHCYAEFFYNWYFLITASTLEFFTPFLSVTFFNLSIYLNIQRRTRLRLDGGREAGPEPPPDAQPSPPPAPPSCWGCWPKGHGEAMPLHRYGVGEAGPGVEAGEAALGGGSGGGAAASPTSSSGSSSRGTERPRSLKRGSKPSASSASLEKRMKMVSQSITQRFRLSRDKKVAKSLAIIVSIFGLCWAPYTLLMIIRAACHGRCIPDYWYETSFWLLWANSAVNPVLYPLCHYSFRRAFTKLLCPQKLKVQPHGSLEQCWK
For assay [2] the target is unchanged. Conditions: filed as antagonist; 10e-5 M.
For assay [3] the target is unchanged. Conditions: filed as antagonist, 10e-6 M.
Assay [4] shares this target. To be noted: Striatum; filed as antagonist; 10e-5 M.
The target is the same in assay [5]. To be noted: Striatum, filed as antagonist, 10e-6 M.
Assay [6] has the same target. To be noted: filed as antagonist; 10e-5 M. This is another data set of the same source.
For assay [7] the target is unchanged. To be noted: Striatum, 10e-5 M.
The target is the same in assay [8]. The assay is described as follows: Agonistic activity, Histamine H3 receptor dependent activation of G-proteins with GTP gamma-[35S] autoradiography of rat cortical tissue sections. at 10e-5 M conc.;no response above basal. The class given is functional. The method, boiled down:
(§1)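 Rat brain tissue sections were incubated with the test compound at the stated concentrations together with GTPγ[35S], then washed and dried. Film autoradiograms were digitized and quantified against [14C] standards. Responses were read from cerebral cortex and striatum, four animals per region, with cerebellum (no H3 receptors) as a nonspecific-effect control.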

For assay [9] the target is unchanged. Kind of assay: Agonistic activity, Histamine H3 receptor dependent activation of G-proteins with GTP gamma-[35S] autoradiography of rat striatal tissue sections. at 10e-5 M conc.;no response above basal. It is filed as functional. The method, boiled down: as §1
The target is the same in assay [10]. Conditions: 10e-8 M.
For assay [11] the target is unchanged. To be noted: Striatum; 10e-8 M.
The target of assay [12] is T1, Histamine H3 receptor (Rattus norvegicus, UniProt Q9QYN8). The assay is described as follows: Binding affinity of compound against Histamine H3 receptor. The method, boiled down:
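Displacement of the radioligand [3H]R-(α)-methylhistamine from the histamine H3 receptor in an in vitro receptor binding assay.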

For assay [13], the target named is Histamine H3 receptor (Rattus norvegicus) (UniProt Q9QYN8). Kind of assay: Agonistic activity, Histamine H3 receptor dependent activation of G-proteins with GTP gamma-[35S] autoradiography of rat striatal tissue sections. at 10e-5 M conc.; half-maximal response. Conditions: filed as partial agonist. The class given is functional. Summed up:
as §1

For assay [14] the target is unchanged. Kind of assay: Agonistic activity, Histamine H3 receptor dependent activation of G-proteins with GTP gamma-[35S] autoradiography of rat cortical tissue sections. at 10e-5 M conc.; half-maximal response. The class given is functional. Conditions: filed as partial agonist. Summed up: as §1
The target is the same in assay [15]. Kind of assay: Agonistic activity, Histamine H3 receptor dependent activation of G-proteins with GTP gamma-[35S] autoradiography of rat striatal tissue sections. at 10e-5 M conc.; maximal response. It is filed as functional. To be noted: filed as agonist. Summed up:
as §1

Assay [16] shares this target. The assay is described as follows: Agonistic activity, Histamine H3 receptor dependent activation of G-proteins with GTP gamma-[35S] autoradiography of rat cortical tissue sections. at 10e-5 M conc.; maximal response. It is filed as functional. To be noted: filed as agonist. The method, boiled down: as §1
Assay [17] has the same target. Kind of assay: Agonistic activity, H3-receptor dependent activation of G-proteins with GTP gamma-[35S] autoradiography of rat striatal tissue sections. at 10e-5 M conc.; maximal response. The class given is functional. To be noted: filed as agonist. The method, boiled down: as §1
For assay [18] the target is unchanged. Kind of assay: Agonistic activity, H3-receptor dependent activation of G-proteins with GTP gamma-[35S] autoradiography of rat cortical tissue sections. at 10e-5 M conc.; maximal response. It is filed as functional. Conditions: filed as agonist. The method, boiled down:
as §1

Assay [19] shares this target. The assay is described as follows: Agonistic activity, Histamine H3 receptor dependent activation of G-proteins with GTP gamma-[35S] autoradiography of rat cortical tissue sections. at 10e-5 M conc; maximal response. The class given is functional. To be noted: filed as agonist. Summed up: as §1
Assay [20] has the same target. Conditions: filed as antagonist.
The target is the same in assay [21]. Conditions: filed as antagonist; 10e-6 M.
The target is the same in assay [22]. To be noted: filed as antagonist. The source holds these as a separate data set.
The target is the same in assay [23]. Conditions: Striatum; filed as antagonist; 10e-6 M.
For assay [24] the target is unchanged. The assay is described as follows: Agonistic activity, Histamine H3 receptor dependent activation of G-proteins with GTP gamma-[35S] autoradiography of rat cortical tissue sections. at 10e-5 M conc.; weak response (between half-maximal and basal. The class given is functional. To be noted: filed as partial agonist. Summed up: as §1
Assay [25] shares this target. To be noted: filed as agonist; 10e-5 M.
The target is the same in assay [26]. Conditions: filed as antagonist; 10e-6 M. The source holds these as a separate data set.
Assay [27] addresses T1, Histamine H3 receptor. The assay is described as follows: PKi was measured by Histamine H3 receptor binding assay (N-alpha-MeHA) on rat cerebral cortex. It is filed as tissue-based. Summed up: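 Affinity measured by displacement of the radioligand [3H]R-(α)-methylhistamine in an in vitro H3-receptor binding assay.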
For assay [28], the target named is Histamine H3 receptor (Rattus norvegicus) (UniProt Q9QYN8). Conditions: filed as antagonist; 10e-8 M.
For assay [29] the target is unchanged. Conditions: Striatum; filed as antagonist; 10e-8 M.

Calls of active or inactive are those of the source. The calls are words filed in the database; no cut-off is given here.

T1 sequence (Q9QYN8 whole entry): as above

`C[C@H](N)[C@@H](C)c1c[nH]cn1` registered a pD2 in assay [1] of 6.5.
For the compound `NCCc1c[nH]cn1.N[C@@H](COCc1ccccc1)Cc1c[nH]cn1`, the Antagonist activity result in assay [2], in [3], in assay [4] and in assay [5] was “Antagonist” in each case.
Consider `NCCc1c[nH]cn1.N[C@@H](COCC1CCCCC1)Cc1c[nH]cn1`, for which the Antagonist activity result in [2], in [3], in assay [4] and in assay [5] was “Antagonist” throughout.
As to `NCCc1c[nH]cn1.N[C@@H](COCc1ccc(Br)cc1)Cc1c[nH]cn1`, the Antagonist activity result in [6] is “Partial antagonist”; in assay [3], “Antagonist”; in [7] it was “Partial agonist”; in assay [5], “Antagonist”.
For the compound `N[C@@H](COCc1ccccc1)Cc1c[nH]cn1`, the Agonistic activity entry in assay [8] and in assay [9] was “inactive” in each case.
In turn, `C[C@H](c1c[nH]cn1)[C@@H](C)N` registered a pD2 in assay [1] of 8.5.
In the case of `Ic1ccc(COCCCc2c[nH]cn2)cc1.NCCc1c[nH]cn1`, the Antagonist activity result in [10] and in assay [11] was “inactive” throughout.
With `N[C@H](Cc1ccccc1)C(=O)NCCc1c[nH]cn1`, at Histamine H3 receptor [12], the Ki is more than 10000 nM.
As to `N[C@@H](COCc1ccc(Br)cc1)Cc1c[nH]cn1`, the Agonistic activity entry in assay [13] and in [14] was “Partial agonist” throughout.
Regarding `NCCc1c[nH]cn1.N[C@H](COCc1ccc(Br)cc1)Cc1c[nH]cn1`, the Antagonist activity result in assay [6] is “Partial antagonist”; in assay [3] it was “Antagonist”; in assay [7], “Partial agonist”; in assay [5], “Antagonist”.
On to `NCCc1c[nH]cn1.N[C@@H](COCc1ccc(I)cc1)Cc1c[nH]cn1`, for which the Antagonist activity result in assay [6] was “Partial antagonist”; in assay [3] it was “Antagonist”; in assay [7] (filed as antagonist), “Partial agonist”; in [5], “Antagonist”.
Turning to `NCCc1c[nH]cn1.N[C@H](COCC1CCCCC1)Cc1c[nH]cn1`, the Antagonist activity result in assay [2], in [3], in [4] and in [5] was “Antagonist” in each case.
With `N[C@@H](Cc1ccccc1)C(=O)N[C@H]1C[C@@H]1c1c[nH]cn1`, on Histamine H3 receptor [12], the Ki is 20 nM.
`N[C@H]1C[C@@H]1c1c[nH]cn1` [VUF-5297] gave an inhibitory constant (Ki) on Histamine H3 receptor [12] of 25.1 nM.
Consider `N[C@H](COCC1CCCCC1)Cc1c[nH]cn1`, for which the Agonistic activity result in assay [15] and in assay [16] was “Agonist” throughout.
Turning to `N[C@@H](Cc1ccccc1)C(=O)NCCc1c[nH]cn1`, the Ki at Histamine H3 receptor [12] was 100 nM.
In the case of `NCCCCCc1c[nH]cn1`, the Agonistic activity entry in [17] and in assay [18] was “Agonist” throughout.
Turning to `N=C(N)CCCc1c[nH]cn1`, in assay [1], the pD2 was 9.
Turning to `N[C@H](/C=C\[C@@H]1C[C@H]1c1c[nH]cn1)CC1CCCCC1`, on Histamine H3 receptor [12], the affinity corresponds to a Ki of 100 nM. This lies in the sub-micromolar range.
For the compound `CC(C)(C)CCC#C[C@@H]1C[C@H]1c1c[nH]cn1` [CIPRALISANT], in assay [1], the pD2 was 8.5. For the same compound, the inhibitory constant (Ki) on Histamine H3 receptor [12] was 0.126 nM.
In [1], `C[C@@H]1NCC[C@H]1c1c[nH]cn1` showed a pD2 of 7.1.
For `N=C(NCc1ccc(Cl)cc1)SCCCc1c[nH]cn1.NCCc1c[nH]cn1`, the Antagonist activity result in assay [10] and in assay [11] was “inactive” each time.
In [1], `CNCCc1cnc[nH]1` gave a pD2 of 7.7.
Consider `N[C@@H](COCc1ccc(I)cc1)Cc1c[nH]cn1`, for which the Agonistic activity result in [8] and in [9] was “inactive” in each case.
In assay [1], `N[C@@H](Cc1ccccc1)C(=O)N[C@@H]1C[C@H]1c1c[nH]cn1` came in with a pD2 of 8.7.
In [1], `c1nc(CC2CCNCC2)c[nH]1` returned a pD2 of 8.
As to `N=C(N)SCCc1c[nH]cn1`, the pD2 in [1] came out at 8.1.
For the compound `N[C@H](COCc1ccc(Br)cc1)Cc1c[nH]cn1`, the Agonistic activity result in [13] and in assay [14] was “Partial agonist” each time.
In the case of `N[C@@H](COCC1CCCCC1)Cc1c[nH]cn1`, the Agonistic activity result in [19] and in assay [15] was “Agonist” throughout.
The compound `N[C@H](/C=C/[C@@H]1C[C@H]1c1c[nH]cn1)CC1CCCCC1` showed a Ki at Histamine H3 receptor [12] of 0.398 nM.
As to `NCCc1c[nH]cn1.N[C@H](COCc1ccccc1)Cc1c[nH]cn1`, the Antagonist activity result in assay [2], in assay [3], in [4] and in assay [5] was “Antagonist” in each case.
On to `N[C@@H]1C[C@H]1c1cnc[nH]1` [VUF-5296], for which the Ki on Histamine H3 receptor [12] was 3.16 nM.
Consider `N[C@H](COCc1ccc(I)cc1)Cc1c[nH]cn1`, for which the Agonistic activity entry in assay [8] and in assay [9] was “inactive” throughout.
As to `NCCc1c[nH]cn1.N[C@H](COCc1ccc(I)cc1)Cc1c[nH]cn1`, the Antagonist activity result in [20], in assay [21], in [22] and in assay [23] was “Partial antagonist” in each case.
On to `C[C@@H](N)Cc1c[nH]cn1`, for which the pD2 in assay [1] is 8.4.
In the case of `N[C@H](COCc1ccccc1)Cc1c[nH]cn1`, the Agonistic activity entry in assay [24] and in assay [13] was “Partial agonist” in each case.
`NCCc1c[nH]cn1`: the Agonistic activity entry in [15] and in assay [16] was “Agonist” each time. The pD2 in assay [1] stood at 7.2. The Agonist activity result in assay [25] was “Agonist”. For the same compound, the Antagonist activity result in [26] is “Antagonist”.
`c1ccc(COCCCc2c[nH]cn2)cc1` [PROXYFAN] had a Ki on Histamine H3 receptor [27] of 5.01 nM.
For `NCCc1c[nH]cn1.S=C(NC1CCCCC1)N1CCC(c2c[nH]cn2)CC1`, the Antagonist activity entry in [28] was “Agonist”; in assay [29], “Antagonist”.
The compound `C[C@H]1NCC[C@@H]1c1c[nH]cn1` had a pD2 in [1] of 7.1.
